# Reference: ChEMBL document CHEMBL1123867, “Anticonvulsant O-alkyl sulfamates. 2,3:4,5-Bis-O-(1-methylethylidene)-beta-D-fructopyranose sulfamate and related compounds” (1987)
# Activity calls are given as the source filed them. The calls are words filed in the database; no cut-off is given here.
# Legend:
# Mus musculus [1] = experiment: Anticonvulsant activity by using a standard maximal electroshock test (MES) in mice, by intraperitoneal administration of the compound; type: functional; conditions: ip
# Method in brief: (§1)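 Supramaximal electroshock: 50-mA current (60 Hz, 0.20 s) via corneal electrodes induced hind-limb tonic extension; inhibition of this component scored as activity. Mice dosed ip and/or po in aqueous solution or suspension (ca. 0.1% Tween 80, distilled water). Tested at 30, 60, 120 and 240 min (sometimes 45 min); ten mice per time point.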
# Mus musculus [2] = experiment: Anticonvulsant activity following p.o. administration by standard maximal electroshock test in mice.; type: functional; conditions: po; method in brief: as §1
# Mus musculus [3] = experiment: Percentage block of the hind-limb tonic-extensor seizure was determined after application of an electric shock to mice for 60 min followed by 100 mg/kg intraperitoneal dose; type: functional; method in brief: as §1
# Mus musculus [4] = experiment: Percentage block of the hind-limb tonic-extensor seizure was determined after application of an electric shock to mice for 240 min followed by 100 mg/kg intraperitoneal dose; type: functional; method in brief: as §1
# Mus musculus [5] = experiment: Percentage block of the hind-limb tonic-extensor seizure was determined after application of an electric shock to mice for 240 min followed by 200 mg/kg peroral dose; type: functional; conditions: route oral; method in brief: as §1
# Mus musculus [6] = experiment: Percentage block of the hind-limb tonic-extensor seizure was determined after application of an electric shock to mice for 120 min followed by 200 mg/kg peroral dose; type: functional; conditions: route oral; method in brief: as §1
# Mus musculus [7] = experiment: Percentage block of the hind-limb tonic-extensor seizure was determined after application of an electric shock to mice for 120 min followed by 100 mg/kg intraperitoneal dose; type: functional; method in brief: as §1
# Mus musculus [8] = experiment: Percentage block of the hind-limb tonic-extensor seizure was determined after application of an electric shock to mice for 30 min followed by 100 mg/kg intraperitoneal dose; type: functional; method in brief: as §1
# Mus musculus [9] = experiment: Percentage block of the hind-limb tonic-extensor seizure was determined after application of an electric shock to mice for 30 min followed by 200 mg/kg peroral dose; type: functional; conditions: route oral; method in brief: as §1
# Mus musculus [10] = experiment: Percentage block of the hind-limb tonic-extensor seizure was determined after application of an electric shock to mice for 60 min followed by 200 mg/kg peroral dose; type: functional; conditions: route oral
# Method in brief: (§2)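 Mouse MES test: supramaximal seizure from a 50-mA current (60 Hz, 0.20-s) through corneal electrodes. […] Ten mice per time point. Compound given in aqueous solution or in suspension in ca. 0.1% Tween 80 and distilled water. Free food and water except during testing.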
# Mus musculus [11] = experiment: Percentage block of the hind-limb tonic-extensor seizure was determined after application of an electric shock to mice for 60 min followed by 200 mg/kg intraperitoneal dose; type: functional; method in brief: as §2
# Mus musculus [12] = experiment: Percentage block of the hind-limb tonic-extensor seizure was determined after application of an electric shock to mice for 240 min followed by 200 mg/kg intraperitoneal dose; type: functional; method in brief: as §1
# Mus musculus [13] = experiment: Percentage block of the hind-limb tonic-extensor seizure was determined after application of an electric shock to mice for 60 min followed by 400 mg/kg peroral dose; type: functional; conditions: route oral; method in brief: as §2
# Mus musculus [14] = experiment: Percentage block of the hind-limb tonic-extensor seizure was determined after application of an electric shock to mice for 30 min followed by 400 mg/kg peroral dose; type: functional; conditions: route oral; method in brief: as §1
# Mus musculus [15] = experiment: Percentage block of the hind-limb tonic-extensor seizure was determined after application of an electric shock to mice for 120 min followed by 400 mg/kg peroral dose; type: functional; conditions: route oral; method in brief: as §1
# Mus musculus [16] = experiment: Percentage block of the hind-limb tonic-extensor seizure was determined after application of an electric shock to mice for 120 min followed by 200 mg/kg intraperitoneal dose; type: functional; method in brief: as §1
# Mus musculus [17] = experiment: Percentage block of the hind-limb tonic-extensor seizure was determined after application of an electric shock to mice for 30 min followed by 200 mg/kg intraperitoneal dose; type: functional; method in brief: as §1
# Mus musculus [18] = experiment: Percentage block of the hind-limb tonic-extensor seizure was determined after application of an electric shock to mice for 240 min followed by 400 mg/kg peroral dose; type: functional; conditions: route oral; method in brief: as §1
# Mus musculus [19] = experiment: Anticonvulsant activity by using a standard maximal electroshock test (MES) in mice, by 100 mg/kg intraperitoneal administration of the compound; I=inactive, 0-10% block; type: functional, organism-based; parameters: dose 100 mg/kg; method in brief: as §1
# Mus musculus [20] = experiment: Anticonvulsant activity by using a standard maximal electroshock test (MES) in mice, by 200 mg/kg peroral administration of the compound; I=inactive, 0-10% block; type: functional, organism-based; parameters: dose 200 mg/kg; method in brief: as §1
# Mus musculus [21] = experiment: Anticonvulsant activity by using a standard maximal electroshock test (MES) in mice, by 100 mg/kg intraperitoneal administration of the compound; i =inactive; type: functional, organism-based; parameters: dose 100 mg/kg; method in brief: as §1
# Mus musculus [22] = experiment: Percentage block of the hind-limb tonic-extensor seizure was determined after application of an electric shock to mice for 30 min followed by 50 mg/kg intraperitoneal dose; type: functional; method in brief: as §1
# Mus musculus [23] = experiment: Percentage block of the hind-limb tonic-extensor seizure was determined after application of an electric shock to mice for 60 min followed by 100 mg/kg peroral dose; type: functional; conditions: route oral; method in brief: as §2
# Mus musculus [24] = experiment: Percentage block of the hind-limb tonic-extensor seizure was determined after application of an electric shock to mice for 30 min followed by 100 mg/kg peroral dose; type: functional; conditions: route oral; method in brief: as §1
# Mus musculus [25] = experiment: Percentage block of the hind-limb tonic-extensor seizure was determined after application of an electric shock to mice for 60 min followed by 50 mg/kg intraperitoneal dose; type: functional; method in brief: as §2
# Mus musculus [26] = experiment: Percentage block of the hind-limb tonic-extensor seizure was determined after application of an electric shock to mice for 240 min followed by 100 mg/kg peroral dose; type: functional; conditions: route oral; method in brief: as §1
# Mus musculus [27] = experiment: Percentage block of the hind-limb tonic-extensor seizure was determined after application of an electric shock to mice for 120 min followed by 100 mg/kg peroral dose; type: functional; conditions: route oral; method in brief: as §1
# Mus musculus [28] = experiment: Percentage block of the hind-limb tonic-extensor seizure was determined after application of an electric shock to mice for 120 min followed by 50 mg/kg intraperitoneal dose; type: functional; method in brief: as §1
# Mus musculus [29] = experiment: Percentage block of the hind-limb tonic-extensor seizure was determined after application of an electric shock to mice for 240 min followed by 50 mg/kg intraperitoneal dose; type: functional; method in brief: as §1
Structure (SMILES),ED50 (Mus musculus [1]) [mg/kg],ED50 (Mus musculus [2]) [mg/kg],Block (Mus musculus [3]) [%],Block (Mus musculus [4]) [%],Block (Mus musculus [5]) [%],Block (Mus musculus [6]) [%],Block (Mus musculus [7]) [%],Block (Mus musculus [8]) [%],Block (Mus musculus [9]) [%],Block (Mus musculus [10]) [%],also measured
CCCCCCCCCC1(C)OCC(COS(N)(=O)=O)O1 (stereo not given),319,> 200,,,,,,,,,
CN(C)S(=O)(=O)OC[C@@]12OC[C@H]3OC(C)(C)OC3C1OC(C)(C)O2 (stereo not given in full),> 100,> 200,30,30,80,80,50,30,30,40,
NS(=O)(=O)OCC1COc2ccccc2O1 (stereo not given),~100,118,60,0,80,80,30,,100,100,
CC1(C)O[C@@H]2[C@H](O1)[C@H]1OC(C)(C)OC1O[C@@H]2COS(N)(=O)=O (stereo not given in full),175,> 200,,,,,,,,,Block (Mus musculus [11]): 40%; Block (Mus musculus [12]): 30%; Block (Mus musculus [13]): 80%; Block (Mus musculus [14]): 50%; Block (Mus musculus [15]): 90%; Block (Mus musculus [16]): 50%; Block (Mus musculus [17]): 20%; Block (Mus musculus [18]): 80%
CC1(C)OC2C3OC(C)(C)O[C@]3(COS(=O)(=O)Nc3ccccc3)OC[C@H]2O1 (stereo not given in full),,,0,0,0,0,0,0,0,0,ED50 (Mus musculus [19]): inactive; ED50 (Mus musculus [20]): inactive
NS(=O)(=O)OCC(c1ccccc1)c1ccccc1,,147,0,0,100,80,0,0,80,70,ED50 (Mus musculus [19]): inactive
CC1(COS(N)(=O)=O)CCCCC1,270,~400,,,,,,,,,Block (Mus musculus [11]): 30%; Block (Mus musculus [12]): 20%; Block (Mus musculus [13]): 40%; Block (Mus musculus [14]): 50%; Block (Mus musculus [15]): 80%; Block (Mus musculus [16]): 20%; Block (Mus musculus [17]): 30%; Block (Mus musculus [18]): 30%
NS(=O)(=O)OCC1(O)OC[C@@H](O)[C@@H](O)C1O (stereo not given in full),,,,,,,,,,,ED50 (Mus musculus [21]): inactive
CC1(C)OC[C@@H]2O[C@@]3(COS(N)(=O)=O)OC(C)(C)OC3[C@@H]2O1 (stereo not given in full),100,150,50,0,50,70,20,30,70,80,
CC1(C)OCC(COS(N)(=O)=O)O1 (stereo not given),~100,~75,70,70,100,100,90,50,70,90,
CC1(C)OC2C3OC4(CCCCC4)O[C@@H]3CO[C@@]2(COS(N)(=O)=O)O1 (stereo not given in full),,> 400,0,0,20,20,0,0,10,0,ED50 (Mus musculus [19]): inactive
CC1(C)OC2[C@H](O)[C@H](O)CO[C@@]2(COS(N)(=O)=O)O1 (stereo not given in full),,,0,0,0,0,,0,0,0,ED50 (Mus musculus [19]): inactive; ED50 (Mus musculus [20]): inactive
NS(=O)(=O)OCCc1ccccc1 [SULFAMIC ACID PHENETHYL ESTER],~50,~100,100,20,80,100,70,90,70,100,
CC1(C)O[C@@H]2CO[C@@]3(COS(=O)(=O)N=[N+]=[N-])OC(C)(C)OC3[C@@H]2O1 (stereo not given in full),> 100,~200,40,30,100,70,50,20,30,50,
COC1(COS(N)(=O)=O)OC(CO)[C@@H](O)C1O (stereo not given in full),,,,,,,,,,,ED50 (Mus musculus [21]): inactive
CC(=O)Nc1nnc(S(N)(=O)=O)s1 [ACETAZOLAMIDE],,45,,,,,,,,,
NS(=O)(=O)OCC1CCc2ccccc2C1 (stereo not given),56,82,,,,,,,,,Block (Mus musculus [22]): 30%; Block (Mus musculus [23]): 80%; Block (Mus musculus [24]): 80%; Block (Mus musculus [25]): 50%; Block (Mus musculus [26]): 30%; Block (Mus musculus [27]): 80%; Block (Mus musculus [28]): 0%; Block (Mus musculus [29]): 0%
NS(=O)(=O)OCC1CCCCO1 (stereo not given),195,154,,,,,,,,,
